Data from ChEMBL document CHEMBL1145162, “6-aryl-8H-indeno[1,2-d]thiazol-2-ylamines: A1 adenosine receptor agonist allosteric enhancers having improved potency” (J Med Chem, 2005).

Legend:
[1] = target: T1, Adenosine receptor A3 (Homo sapiens) (UniProt P0DMS8); test: Inhibition of human adenosine receptor A3 at 10 uM
T1 sequence (whole entry): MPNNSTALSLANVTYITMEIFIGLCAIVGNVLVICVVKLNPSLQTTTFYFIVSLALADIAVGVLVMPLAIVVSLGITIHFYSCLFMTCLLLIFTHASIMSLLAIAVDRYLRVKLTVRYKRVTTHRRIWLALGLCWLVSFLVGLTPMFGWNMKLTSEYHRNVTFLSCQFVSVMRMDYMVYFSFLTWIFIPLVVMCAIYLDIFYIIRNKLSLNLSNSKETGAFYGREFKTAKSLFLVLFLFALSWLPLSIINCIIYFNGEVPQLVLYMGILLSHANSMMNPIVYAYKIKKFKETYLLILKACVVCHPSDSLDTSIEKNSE

[2] = target: T2, Adenosine receptor A1 (Homo sapiens) (UniProt P30542); test: (§1) In vitro allosteric enhancer (AE) activity for adenosine A1 receptor at 50 uM
T2 sequence (whole entry): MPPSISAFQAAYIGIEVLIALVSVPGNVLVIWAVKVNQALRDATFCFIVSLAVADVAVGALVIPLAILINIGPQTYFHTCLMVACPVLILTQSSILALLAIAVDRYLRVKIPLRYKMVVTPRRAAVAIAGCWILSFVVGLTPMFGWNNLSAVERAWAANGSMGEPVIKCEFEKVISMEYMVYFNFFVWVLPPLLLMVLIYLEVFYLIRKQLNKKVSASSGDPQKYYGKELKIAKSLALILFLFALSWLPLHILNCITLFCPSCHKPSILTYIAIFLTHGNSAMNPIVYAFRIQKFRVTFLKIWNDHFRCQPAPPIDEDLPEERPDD
Outline: (§2)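 Single-point screen on membranes from CHO-K1 cells stably expressing hA1AR. Candidate enhancer was added at 50 μM final for 5 min. Dissociation was then started with 8-cyclopentyltheophylline plus GTPγS and run 10 min. Score = % specific agonist binding remaining; two to three assays, each in triplicate.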

[3] = target: T2, Adenosine receptor A1 (Homo sapiens); test: Allosteric enhancer (AE) activity against human adenosine A1 receptor at 50 uM; outline: as §2
[4] = target: Adenosine receptor A2a (Homo sapiens) (UniProt P29274); test: In vitro allosteric enhancer (AE) activity for adenosine A2A receptor at 50 uM
[5] = target: T1, Adenosine receptor A3 (Homo sapiens); test: In vitro allosteric enhancer (AE) activity for adenosine A3 receptor at 50 uM
[6] = target: T2, Adenosine receptor A1 (Homo sapiens); test: as §1; outline: as §2; remark: listed apart in the source
[7] = target: T3, Adenosine receptor A1 (Rattus norvegicus) (UniProt P25099); test: Allosteric enhancer (AE) activity against rat adenosine A1 receptor
T3 sequence (whole entry): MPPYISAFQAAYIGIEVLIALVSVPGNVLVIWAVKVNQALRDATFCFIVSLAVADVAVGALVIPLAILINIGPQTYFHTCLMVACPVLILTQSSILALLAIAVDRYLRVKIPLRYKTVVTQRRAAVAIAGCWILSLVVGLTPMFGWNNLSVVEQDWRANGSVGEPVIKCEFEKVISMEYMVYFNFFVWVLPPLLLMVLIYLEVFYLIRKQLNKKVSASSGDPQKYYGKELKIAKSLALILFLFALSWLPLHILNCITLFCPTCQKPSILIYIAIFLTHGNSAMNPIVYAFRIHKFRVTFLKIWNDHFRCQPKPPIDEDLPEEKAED

[8] = target: T2, Adenosine receptor A1 (Homo sapiens); test: Inhibition of human adenosine receptor A1 at 10 uM
Outline: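 CHO-K1 hA1AR membranes at 0.5 mg/mL in 10 mM HEPES pH 7.4 with 1 mM EDTA, 1 U/mL adenosine deaminase, 5 mM MgCl2 and 2 nM [3H]CPX. Mixed 1:1 with buffer containing 20 μM enhancer. Equilibrium 3 h at room temperature; 100 μM NECA defined nonspecific binding. Inhibition expressed relative to control specific binding; duplicate assays.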

[9] = target: T4, Adenosine receptor A1 (Homo sapiens, UniProt P30542); test: Antagonist activity against adenosine A1 receptor; type: functional; parameters: concentration or dose not given beside the values
T4 sequence (P30542 whole entry): T2 sequence (whole entry)
Outline: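 Equilibrium binding on CHO-K1 hA1AR membranes (15 μg) in 10 mM HEPES pH 7.4, 1 mM EDTA, 1 U/mL adenosine deaminase, 4 nM [3H]CPX. Mixed with an equal volume of 200 μM enhancer in HEPES–10% DMSO; 200 μM NECA for nonspecific binding. Incubated 3 h at room temperature, then filtered.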

[10] = target: T2, Adenosine receptor A1 (Homo sapiens); test: Allosteric enhancer activity against adenosine A1 receptor
[11] = target: T2, Adenosine receptor A1 (Homo sapiens); test: In vitro allosteric enhancer (AE) activity for adenosine A1 receptor maximal score from curve fitting
[12] = target: T2, Adenosine receptor A1 (Homo sapiens); test: as §1; outline: as §2; remark: listed apart in the source

Chain of Adenosine receptor A2a (Homo sapiens) (P29274 whole entry): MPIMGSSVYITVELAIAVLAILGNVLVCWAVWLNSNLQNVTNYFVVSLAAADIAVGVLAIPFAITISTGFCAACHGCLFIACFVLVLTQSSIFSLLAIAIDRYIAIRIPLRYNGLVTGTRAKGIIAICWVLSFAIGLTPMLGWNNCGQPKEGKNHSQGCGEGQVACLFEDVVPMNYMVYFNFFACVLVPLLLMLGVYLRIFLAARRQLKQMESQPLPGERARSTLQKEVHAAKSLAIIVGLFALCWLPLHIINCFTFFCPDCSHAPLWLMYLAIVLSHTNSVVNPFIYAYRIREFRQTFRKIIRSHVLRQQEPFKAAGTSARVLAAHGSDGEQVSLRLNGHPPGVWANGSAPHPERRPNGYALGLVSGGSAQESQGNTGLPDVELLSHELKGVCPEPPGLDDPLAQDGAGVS

Compound	inhibition [1] [%]	Alloste ic enhan er (AE) [2] [%]	Alloste ic enhan er (AE) [3] [%]	Alloste ic enhan er (AE) [4] [%]	Alloste ic enhan er (AE) [5] [%]	Alloste ic enhan er (AE) [6] [%]	Alloste ic enhan er (AE) [7] [%]	inhibition [8] [%]	Inhibition [9] [%]	EC50 [10] [µM]	Allosteric enhancer (AE) [11] [%]	Alloste ic enhan er (AE) [12] [%]
CN(C)c1ccc(-c2ccc3c(c2)Cc2sc(N)nc2-3)cc1	38.6	81	67.9	3.4	24.8	81.8	31.7	23.1	12.5	–	–	–
Nc1nc2c(s1)Cc1cc(-c3ccccc3)ccc1-2	–	8.2	–	0	1.6	–	–	–	> 10	> 10	–	–
Nc1nc2c(s1)Cc1cc(-c3ccccc3Cl)ccc1-2	–	36.7	–	0	0	–	–	–	> 10	> 10	–	–
Nc1nc2c(s1)Cc1cc(-c3cccc(F)c3)ccc1-2	–	42.8	–	0	3.6	–	–	–	> 10	> 10	–	–
Nc1nc2c(s1)Cc1cc(-c3ccc(F)cc3)ccc1-2	–	54.4	–	0	11.8	–	–	–	> 10	> 10	–	–
Nc1nc2c(s1)Cc1cc(-c3ccc(O)cc3)ccc1-2	–	4	–	0	1	–	–	–	36.7	> 10	–	–
Cc1cc(C)cc(-c2ccc3c(c2)Cc2sc(N)nc2-3)c1	–	10.5	–	0	0	–	–	–	> 8.7	> 10	–	–
Nc1nc2c(s1)Cc1cc(-c3ccc4ccccc4c3)ccc1-2	–	38.6	–	0	4.5	–	–	–	> 4.2	> 10	–	–
Cc1sc(N)c(C(=O)c2cccc(C(F)(F)F)c2)c1C	–	20	–	0	5	–	–	–	–	> 10	–	–
Nc1nc2c(s1)Cc1cc(-c3cccc(C(F)(F)F)c3)ccc1-2	–	15.8	–	0	0	–	–	–	> 10	> 10	–	–
Nc1nc2c(s1)Cc1cc(-c3cccc(Cl)c3)ccc1-2	–	22.7	–	0	1	–	–	–	> 10	> 10	–	–
Nc1nc2c(s1)Cc1cc(-c3ccc4c(c3)OCO4)ccc1-2	22.5	82	90.7	0	2.9	–	48.8	10.5	11.6	–	91	–
Nc1nc2c(s1)Cc1cc(-c3ccc(Cl)c(Cl)c3)ccc1-2	–	45.3	–	0	0	–	–	–	8	> 10	22.6	–
Cc1ccc(C)c(-c2ccc3c(c2)Cc2sc(N)nc2-3)c1	–	47.7	–	0	0	–	–	–	> 10	7.3	51	–
COc1cccc(-c2ccc3c(c2)Cc2sc(N)nc2-3)c1	–	64	–	0	1.8	–	–	–	19.3	> 10	–	–
COc1ccccc1-c1ccc2c(c1)Cc1sc(N)nc1-2	–	38	–	0	1	–	–	–	43.5	> 10	–	–
Nc1nc2c(s1)Cc1cc(-c3cc4ccccc4o3)ccc1-2	–	51	–	0.8	11.9	–	–	–	–	–	–	–

Compound	inhibition [1] [%]	Alloste ic enhan er (AE) [2] [%]	Alloste ic enhan er (AE) [3] [%]	Alloste ic enhan er (AE) [4] [%]	Alloste ic enhan er (AE) [5] [%]	Alloste ic enhan er (AE) [6] [%]	Alloste ic enhan er (AE) [7] [%]	inhibition [8] [%]	Inhibition [9] [%]	EC50 [10] [µM]	Allosteric enhancer (AE) [11] [%]	Alloste ic enhan er (AE) [12] [%]
Nc1nc2c(s1)Cc1cc(-c3ccc(C(F)(F)F)cc3)ccc1-2	–	8.9	–	0	0	–	–	–	> 10	> 10	–	–
Nc1nc2c(s1)Cc1cc(-c3ccsc3)ccc1-2	–	68.8	–	0	3.8	–	–	–	–	–	–	–
Nc1nc2c(s1)Cc1cc(-c3ccccc3C(F)(F)F)ccc1-2	–	50.1	–	0	6.6	–	–	–	> 10	5.1	57	–
COc1ccc(-c2ccc3c(c2)Cc2sc(N)nc2-3)c(OC)c1	–	73	–	0	1.9	–	–	–	16	> 10	–	–
Nc1nc2c(s1)Cc1cc(-c3cccc4ccccc34)ccc1-2	–	61.2	–	0	4.2	–	–	–	> 13	3	65.6	–
Nc1nc2c(s1)Cc1cc(-c3cccs3)ccc1-2	–	32	–	0	1.8	–	–	–	–	–	–	–
COc1cc(-c2ccc3c(c2)Cc2sc(N)nc2-3)cc(OC)c1OC	–	23.3	–	0	0.8	–	–	–	11.8	> 10	–	–
COc1ccc(-c2ccc3c(c2)Cc2sc(N)nc2-3)cc1	37.6	87	72	0	18	–	32.3	25.2	13.3	–	–	90.2
Nc1nc2c(s1)Cc1cc(-c3ccccc3[N+](=O)[O-])ccc1-2	–	40.1	–	0	0	–	–	–	8.3	6.3	49.7	–
Nc1nc2c(s1)Cc1cc(-c3cccc(O)c3)ccc1-2	–	10	–	0	1	–	–	–	36.7	> 10	–	–
Cc1ccccc1-c1ccc2c(c1)Cc1sc(N)nc1-2	–	36.6	–	0	0	–	–	–	34.4	> 10	–	–
Nc1nc2c(s1)Cc1cc(-c3cccc([N+](=O)[O-])c3)ccc1-2	–	13	–	0	0	–	–	–	8.3	> 10	–	–
Nc1nc2c(s1)Cc1cc(-c3ccccc3F)ccc1-2	–	4.9	–	0	3.6	–	–	–	13.2	> 10	–	–
Cc1ccc(-c2ccc3c(c2)Cc2sc(N)nc2-3)cc1C	–	52	–	0	0	–	–	–	30.1	> 10	–	–
COc1ccc(-c2ccc3c(c2)Cc2sc(N)nc2-3)c(OC)c1OC	–	64.5	–	0.3	0	–	–	–	18	> 10	–	–
COc1ccc2cc(-c3ccc4c(c3)Cc3sc(N)nc3-4)ccc2c1	–	24.4	–	0	0	–	–	–	–	–	–	–
